Bioassay records (PubChem)
OXTR potentiate: human OXTR potentiators, primary screen, fluorescence, CHO-OTR cells, Fluo-8 calcium; Oxytocin receptor (Homo sapiens), P30559; activation, % at 3 µM; hit rate 0.061% among 320,000; Fluo-8 calcium fluorescence, potentiator mode; 0% = oxytocin EC15, 100% = EC100; AID 2445, 2010;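 active means activation above that plate's cutoff, the mean activation of tested compounds plus 3 SD, cut at about 6.6% in these data, passing the limit was not always enough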
Target sequence (P30559 whole entry, looked up): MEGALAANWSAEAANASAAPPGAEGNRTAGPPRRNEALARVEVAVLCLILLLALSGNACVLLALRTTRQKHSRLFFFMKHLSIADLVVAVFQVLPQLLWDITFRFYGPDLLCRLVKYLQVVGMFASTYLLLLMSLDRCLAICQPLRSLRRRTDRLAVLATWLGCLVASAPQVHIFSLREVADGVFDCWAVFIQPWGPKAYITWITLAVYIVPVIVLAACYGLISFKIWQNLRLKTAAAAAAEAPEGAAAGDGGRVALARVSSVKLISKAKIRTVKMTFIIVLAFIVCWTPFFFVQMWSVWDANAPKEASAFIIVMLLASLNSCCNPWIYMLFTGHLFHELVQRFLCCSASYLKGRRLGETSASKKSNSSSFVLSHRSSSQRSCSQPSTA
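Material: CHO-OTR cells, human receptor; compound dosing: single dose, 3.0 µM nominal final compound concentration; schedule: 6 min compound pre-incubation at room temperature, 100 s kinetic read; measured by: kinetic Fluo-8 calcium fluorescence; read-out basis: % activation vs EC15 and EC100 oxytocin; controls: EC15 oxytocin alone as 0%, 75 nM oxytocin as 100%; replicates: singlicate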
OXTR ag: human OXTR agonists, primary screen, fluorescence, CHO-OTR cells, Fluo-8 calcium; activation, % at 3 µM; Fluo-8 calcium fluorescence; normalized: DMSO 0%, oxytocin 100%; Oxytocin receptor (Homo sapiens), P30559; hit rate 0.32% among 320,000;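 active means activation above the mean of all tested compounds plus 3 SD, cutoff set per screening run, cut at about 20% in these data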;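 further: peak over basal fluorescence ratio from a 100 s FLIPR kinetic read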
V1R ag counter: agonists of human V1a receptor, primary screen, counter-screen for OXTR agonist project, fluorescence, CHO-V1R cells; hit rate 0.25% among 320,000; activation, % at 3 µM; Fluo-8 calcium fluorescence, agonist mode; 0% DMSO, 100% 3 nM vasopressin;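 active means activation above the mean activation of all tested compounds plus 3 SD, per screening run, cut at about 20% in these data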;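 further: signal is peak over basal fluorescence ratio across a 100 second FLIPR read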
TAAR1 ag: human TAAR1 agonists, primary screen, Fluo-8 calcium fluorescence, CHO RD-HGA16 cells; AID 624467, 2012; activation, % at 3 µM; vehicle wells 0%, saturating PEA agonist 100%; hit rate 0.99% among 360,000; Trace amine-associated receptor 1 (Homo sapiens), Q96RJ0;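 active means activation above the mean activation of all test compounds in the run plus 3 SD, cut at about 38% in these data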
Target sequence (Q96RJ0 whole entry, looked up): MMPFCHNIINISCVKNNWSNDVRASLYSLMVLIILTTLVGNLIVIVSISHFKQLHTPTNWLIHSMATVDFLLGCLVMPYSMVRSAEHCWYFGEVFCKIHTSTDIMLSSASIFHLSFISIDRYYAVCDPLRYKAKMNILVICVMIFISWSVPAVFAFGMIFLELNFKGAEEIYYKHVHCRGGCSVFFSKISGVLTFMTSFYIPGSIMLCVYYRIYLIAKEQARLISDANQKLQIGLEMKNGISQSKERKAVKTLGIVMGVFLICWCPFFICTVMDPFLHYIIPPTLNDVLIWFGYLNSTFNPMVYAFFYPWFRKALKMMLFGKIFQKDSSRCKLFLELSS
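Assay system – CHO-derived RD-HGA16 cells with stable Gα16 and human TAAR1 · Compound dosing – one-point dosing at 3 µM (nominal) · Incubation – 17-24 h seeding, 75 min 37 °C dye, 30 min RT · Measured by – kinetic Fluo-8 calcium fluorescence · Control set – DMSO vehicle as 0%, PEA at EC100 as 100% · Repeats – single well for each compound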
TAAR1 antagonist: human TAAR1 antagonists, primary screen, Fluo-8 calcium fluorescence, CHO RD-HGA16 cells. antagonist. AID 624466, 2012. hit rate 1.5% among 360,000. inhibition, % at 3 µM. Trace amine-associated receptor 1 (Homo sapiens), Q96RJ0;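 active means inhibition above a per-plate cutoff, the mean inhibition of test compounds on that plate plus 3 SD, cut at about 49% in these data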
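System: CHO RD-HGA16 cells bearing hTAAR1. Reagent: EC80 β-phenethylamine stimulus. Schedule: seeding 17-24 h prior, 75-min 37 °C, 30-min RT dye loading. Signal: Fluo-8 intracellular calcium dye fluorescence, real-time kinetic reads. Read-out: % inhibition from peak post-agonist over basal fluorescence ratio. Benchmarks: vehicle wells and EC80 agonist wells. Replicates: n of 1.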
TAAR1 ag conf: human TAAR1 agonists, retest of hits, confirmation, Fluo-8 calcium fluorescence, CHO RD-HGA16 cells | scaled: DMSO 0%, maximal phenethylamine 100% | shares compounds with TAAR1 ag | hit rate 82% among 2,400 | activation, % at 3 µM;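 active means activation above a cutoff set at the run's mean compound activation plus 3 SD, cut at about 39% in these data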
Ga16 nonsel ag: nonselective calcium mobilization agonists, CHO-Ga16 cells, counter-screen for hTAAR1 agonist project, cell-based, fluorescence, CHO-Ga16 parental line. hit rate 50% among 2,400. Fluo-8 calcium fluorescence; normalized to maximal ATP response, DMSO zero. activation, % at 3 µM. shares compounds with TAAR1 ag;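 active means activation above the run cutoff, the mean activation over all tested wells plus 3 SD, cut at about 12% in these data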
TAAR1 desens: TAAR1 desensitization by agonist hits, confirmation, counter-screen for TAAR1 agonist project, cell-based, fluorescence, tachyphylaxis | CHO RD-HGA16 hTAAR1, Fluo-8 calcium, beta-PEA response inhibition | shares compounds with TAAR1 ag | hit rate 46% among 2,400 | inhibition, % at 3 µM;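 active means inhibition above the run cutoff, the mean inhibition of all test compounds plus 3 SD, cut at about 49% in these data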;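 further: beta-PEA stimulus applied at its EC80; loss of beta-PEA calcium signal after compound pretreatment read as receptor desensitization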
Ga16 antag count: inhibition of ATP-evoked calcium response in CHO-Ga16 cells, counter-screen for TAAR1 agonist project, cell-based, fluorescence; shares compounds with TAAR1 ag; CHO-Ga16 ATP-induced calcium, Fluo-8 fluorescence; inhibition, % at 3 µM; hit rate 39% among 2,400;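 active means inhibition above the plate's mean compound inhibition plus 3 SD, computed per plate, cut at about 22% in these data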
Of the large screens only hits and unclear results are named; the others gave an inactive call (follow-up assays come after a bar, where shown). An excerpt weighted towards active compounds, which were near 2.3% of everything screened.

CC(NCC(O)COCCC12CC3CC(CC(C3)C1)C2)c1ccccc1 (stereo not given)	TAAR1 ag 84, TAAR1 antagonist 87 | TAAR1 ag conf 70 | Ga16 nonsel ag 42 | TAAR1 desens 77 | Ga16 antag count 64
O=C(Nc1ccccc1)N1CCc2ccccc2C1	TAAR1 ag 48 | TAAR1 ag conf 54 | Ga16 nonsel ag inactive | TAAR1 desens inactive | Ga16 antag count inactive
CCCCC(=O)N(C)c1c(CC)nc2c(OCCOC)cccn12	none (no result: OXTR potentiate, OXTR ag, V1R ag counter)
COc1ccc(OCC(=O)N2CCc3ccccc3C2)cc1	none (no result: TAAR1 ag, TAAR1 antagonist) | Ga16 nonsel ag inactive | Ga16 antag count inactive
CN(CCC#N)c1ccc(/C=C(\C#N)c2ccccn2)cc1	TAAR1 ag 86.4 | TAAR1 ag conf inactive | Ga16 nonsel ag inactive | TAAR1 desens inactive | Ga16 antag count inactive
CCN(Cc1ccc(OC)c(COC)c1)CC1CCCN(CCc2cccc(OC)c2)C1 (stereo not given)	none
O=C(N[C@H](Cc1ccccc1)C(=O)NCc1ccc(OC(F)(F)F)cc1)[C@H]1O[C@@H](n2ccc(=O)[nH]c2=O)[C@H](O)[C@@H]1O	none (no result: OXTR potentiate, OXTR ag, V1R ag counter)
CC(=O)c1cccc(NC(=O)N2CCc3ccccc3C2)c1	TAAR1 ag 56 | TAAR1 ag conf 62 | Ga16 nonsel ag inactive | TAAR1 desens inactive | Ga16 antag count inactive
CC1=C(C)CC(C(=O)NCCc2ccccc2)C(C(=O)O)C1 (stereo not given)	TAAR1 ag 81, TAAR1 antagonist 91 | TAAR1 ag conf 105 | Ga16 nonsel ag inactive | TAAR1 desens 84 | Ga16 antag count inactive
O=C(NNC(=O)C1CCCO1)c1ccc(Br)cc1 (stereo not given)	none
COC(=O)[C@@]12C[C@@H](CC(=O)NCCc3ccccc3OC)C(=O)N(Cc3ccc4c(c3)OCO4)C1=CCC(C)(C)C2	TAAR1 ag 61, TAAR1 antagonist 51 (no result: OXTR potentiate, OXTR ag, V1R ag counter) | TAAR1 ag conf 100 | Ga16 nonsel ag inactive | TAAR1 desens 58 | Ga16 antag count inactive
Cc1ccc2c(c1)C=CC(C)(C)S2(=O)=O	none
O=C(NC1CCCCC1)c1cccc2c1C(=O)c1ccc(N3CCC(Cc4ccccc4)CC3)cc1S2(=O)=O	TAAR1 ag 52, TAAR1 antagonist 61 | TAAR1 ag conf inactive | Ga16 nonsel ag 29 | TAAR1 desens inactive | Ga16 antag count 38
CCCc1cnc(Nc2nc(C(N)Cc3ccc(C(F)(F)F)cc3)cs2)nc1 (stereo not given)	TAAR1 ag 68 (no result: OXTR potentiate, OXTR ag, V1R ag counter) | TAAR1 ag conf 80 | Ga16 nonsel ag 63 | TAAR1 desens 54 | Ga16 antag count 59
Cc1ccc(NC(=O)N2CCc3ccccc3C2)cc1	TAAR1 ag 68 | TAAR1 ag conf 43 | Ga16 nonsel ag inactive | TAAR1 desens inactive | Ga16 antag count inactive
Cc1ccc(C(=O)NNC(=S)NC(=O)COc2ccccc2)cc1	TAAR1 ag 142, TAAR1 antagonist 74 | TAAR1 ag conf 130 | Ga16 nonsel ag 111 | TAAR1 desens 89 | Ga16 antag count 68
CCOC(=O)C1=C(c2ccccc2)Nc2ncnn2C1c1ccc(O)cc1 (stereo not given)	none
Cc1cccc(NC(=O)c2ccc3nccnc3c2)n1	none
CC(=O)Nc1ccc(Nc2c3c4c(cccc4n(C)c2=O)C(=O)c2ccccc2-3)cc1	none
CCOc1ccc(NC(=O)Cn2nnc(-c3ccccc3F)n2)cc1	TAAR1 ag 75 | TAAR1 ag conf inactive | Ga16 nonsel ag inactive | TAAR1 desens inactive | Ga16 antag count inactive
Nc1nc(Nc2cccc(F)c2)nc2ccccc12	TAAR1 ag 98, TAAR1 antagonist 82 | TAAR1 ag conf 91 | Ga16 nonsel ag inactive | TAAR1 desens 94 | Ga16 antag count inactive
Cn1c(=O)cc(Nc2ccc(Cl)cc2)[nH]c1=O	TAAR1 ag 48 | TAAR1 ag conf 67 | Ga16 nonsel ag inactive | TAAR1 desens inactive | Ga16 antag count inactive
N/C(Cc1cccc2ccccc12)=N\OC(=O)COc1ccccc1	TAAR1 ag 54 | TAAR1 ag conf 61 | Ga16 nonsel ag inactive | TAAR1 desens inactive | Ga16 antag count inactive
CS(=O)(=O)N(CC(=O)N1CCc2ccccc2C1)c1cccc([N+](=O)[O-])c1	TAAR1 ag 60 | TAAR1 ag conf 54 | Ga16 nonsel ag inactive | TAAR1 desens inactive | Ga16 antag count inactive
Cn1c(Cc2cccs2)nnc1SCC(=O)N1CCCc2ccccc21	none
Cc1nnc2sc(SCC(=O)N3CCc4ccccc43)nn2c1=O	none (no result: OXTR potentiate, OXTR ag, V1R ag counter)
Cc1c(Cl)ccc2c1NC(=O)[C@]21N[C@@H](Cc2ccccc2)[C@H]2C(=O)N(c3ccc(F)cc3)C(=O)[C@H]21	OXTR ag 27, V1R ag counter 24, TAAR1 ag 92 | TAAR1 ag conf 103 | Ga16 nonsel ag 42 | TAAR1 desens 75 | Ga16 antag count 38
CC1CC(C)CN(C(=O)c2cccc(S(=O)(=O)NCc3ccccc3)c2)C1 (stereo not given)	TAAR1 ag 57.9 | TAAR1 ag conf 50.4 | Ga16 nonsel ag inactive | TAAR1 desens inactive | Ga16 antag count inactive
CCOC(=O)c1c(S(=O)(=O)NCCc2cccs2)c(C)n(C)c1C	TAAR1 ag 55 | TAAR1 ag conf inactive | Ga16 nonsel ag inactive | TAAR1 desens inactive | Ga16 antag count inactive
Brc1ccc(C2=CC(c3cccs3)n3ncnc3N2)cc1 (stereo not given)	OXTR ag 75, V1R ag counter 75, TAAR1 ag 164, TAAR1 antagonist 110 | TAAR1 ag conf inactive | Ga16 nonsel ag 51 | TAAR1 desens 62 | Ga16 antag count 57
COc1ccc(/C=N/Nc2nonc2N)cc1	none
